Activity calls are given as the source filed them. No cut-off for these calls is given here.
Legend:
Hepatitis C virus [1] = test: Antiviral activity against Hepatitis C virus genotype 1b Con1 infected in human Huh-luc/neo-ET replicon cells assessed as viral replicon survival dosed at 50 nM incubated for 12 days followed by compound removal and reintroduction of 250 ug/ml G418 measured after 12 days post compound withdrawal; format: functional, Hepacivirus hominis
Summary of the method: (§1)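 Huh-luc/neo-ET cells were seeded at 2 × 10^5 per well and kept without G418 for 12 days with DMSO or up to 1 μM drug. Cells were split every 3 days, with medium and drug renewed. Drug was then removed and 250 μg/ml G418 added for 12 more days, sampling at confluence. HCV 5′UTR RNA was measured by one-step qRT-PCR, normalised to β-actin and expressed relative to mock. Viability was read by CellTiter-Glo as % of mock.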

[2] = Cytotoxicity against human HuH7 cells by luminescence based cell viability assay; design: species or system Huh-7
Summary of the method: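 Exponentially growing Huh-7 cells seeded at 1 × 10^4 per well and incubated with compounds for 3 days. Viability read by CellTiter-Glo luminescence, used for dark compounds that interfere with methylene blue absorbance at 595 nm. CC50 derived.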

Hepatitis C virus [3] = test: Antiviral activity against Hepatitis C virus genotype 1b Con1 infected in human Huh-luc/neo-ET replicon cells assessed as viral replicon survival dosed at 100 nM incubated for 12 days followed by compound removal and reintroduction of 250 ug/ml G418 measured after 12 days post compound withdrawal; format: functional, Hepacivirus hominis; summary of the method: as §1
Hepatitis C virus [4] = test: Antiviral activity against Hepatitis C virus genotype 1b Con1 infected in human Huh-luc/neo-ET replicon cells assessed as inhibition of virus-induced cytopathic effect after 24 hrs by luciferase reporter assay; format: functional, organism-based, Hepacivirus hominis
Summary of the method: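 Huh-luc/neo-ET cells seeded at 1 × 10^5 per well and treated with DMSO or serially diluted compound up to 250 nM. Harvested at 24 or 48 h. Luciferase run in triplicate and RLU normalized to total protein (Bradford), expressed as percent of mock control. Three independent repeats averaged.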

Hepatitis C virus [5] = test: Antiviral activity against Hepatitis C virus genotype 1b Con1 infected in human Huh-luc/neo-ET replicon cells assessed as reduction in viral RNA level after 48 hrs by RT-PCR; format: functional, organism-based, Hepacivirus hominis
Summary of the method: (§2)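 Cells seeded at 1 × 10^5 per well and treated with DMSO or compound up to 250 nM for 24, 48 or 72 h. Total RNA diluted to 50 ng/μl. Replicon RNA (5′ UTR) measured in triplicate by one-step qRT-PCR, normalized to β-actin mRNA, and expressed as percent of mock control. Three independent repeats.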

Hepatitis C virus [6] = test: Antiviral activity against Hepatitis C virus genotype 1b Con1 infected in human Huh-luc/neo-ET replicon cells assessed as inhibition of viral rebound dosed at 300 nM incubated for 9 days followed by compound removal and reintroduction of 250 ug/ml G418 measured after 15 days post compound withdrawal; format: functional, organism-based; details: Hepacivirus hominis
Summary of the method: (§3)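 In a separate run, Huh-luc/neo-ET replicon cells were treated for 9 days without G418. Drug was then withdrawn and cells were kept for a 15-day rebound period under G418 selection. Surviving cells were scored as the fraction of the population that outlasted selection.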

Hepatitis B virus = test: Antiviral activity against Hepatitis B virus infected in human 2.2.15 cells assessed as reduction of […] after 72 hrs by southern DNA hybridization method; format: functional, organism-based; details: HepG2 2.2.15, 72 h
Hepatitis C virus [7] = test: Antiviral activity against Hepatitis C virus genotype 1b Con1 infected in human Huh-luc/neo-ET replicon cells assessed as inhibition of viral rebound dosed at 1 uM incubated for 9 days followed by compound removal and reintroduction of 250 ug/ml G418 measured after 15 days post compound withdrawal; format: functional, organism-based; details: Hepacivirus hominis; summary of the method: as §3
Hepatitis C virus [8] = test: Antiviral activity against Hepatitis C virus genotype 1b Con1 infected in human Huh-luc/neo-ET replicon cells assessed as reduction in viral RNA level after 24 hrs by RT-PCR; format: functional, organism-based, Hepacivirus hominis; summary of the method: as §2
CCRF-CEM = test: Mitochondrial DNA toxicity in human CEM cells; format: cell-based
Summary of the method: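 CEM cell lysates slot-blotted and hybridized with an mtDNA-specific probe, then reprobed with an Alu probe as internal control. Bands quantified by autoradiography and densitometry.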

Cytochrome c = Cytochrome c (Homo sapiens, UniProt P99999); test: Binding affinity to Cytochrome C
Cytochrome c, sequence (P99999 whole entry): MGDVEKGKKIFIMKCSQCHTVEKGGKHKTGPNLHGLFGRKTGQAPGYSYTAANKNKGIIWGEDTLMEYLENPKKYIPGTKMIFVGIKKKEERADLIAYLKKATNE

With `O=C(O)c1cc(C(=O)O)cc(-c2ccc(-c3c4nc(c(-c5ccc(-c6cc(C(=O)O)cc(C(=O)O)c6)cc5)c5ccc([nH]5)c(-c5ccc(-c6cc(C(=O)O)cc(C(=O)O)c6)cc5)c5ccc([nH]5)c(-c5ccc(-c6cc(C(=O)O)cc(C(=O)O)c6)cc5)c5nc3C=C5)C=C4)cc2)c1` the Survival (Hepatitis C virus [1]) was 13.1%, the CC50 [2] was > 50000 nM and the Survival (Hepatitis C virus [3]) was 0.007%. The EC50 (Hepatitis C virus [4]) was 57.8 nM, the inhibition (Hepatitis C virus [4]; Hepacivirus hominis) was “Dose-dependent effect” and the EC50 (Hepatitis C virus [5]) was 36.2 nM. For the same compound, the inhibition (Hepatitis C virus [5]; Hepacivirus hominis) was “Dose-dependent effect”, the inhibition (Hepatitis C virus [6]) was “Active” and the EC50 (Hepatitis B virus) was > 20000 nM. For the same compound, the inhibition (Hepatitis C virus [7]) was “Active”, the EC50 (Hepatitis C virus [8]) was 67.8 nM and the inhibition (Hepatitis C virus [8]; Hepacivirus hominis) was “Dose-dependent effect”. For the same compound, the IC50 (CCRF-CEM) was > 50000 nM and the Kd (Cytochrome c) was 1500 nM.
